Data published in ChEMBL document CHEMBL3272076, “Synthesis and biological evaluation of omega-homologues of prostaglandin E1” (1976).
The source made the active and inactive calls. No cut-off for these calls is given here.

Experiments:
[1] = Muscle stimulating activity in Mongolian gerbil colon treated every 4 mins relative to PGE1; type: functional, Meriones unguiculatus
In short: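 Colon from adult male gerbils killed by cervical dislocation, bath oxygenated; isotonic longitudinal contractions recorded. Two doses each of test compound and PGE1 given at 4-min intervals in Latin square order, with a rinse after each. Four contractions per dose; relative potency computed by the Finney method. Compounds were dissolved in isoosmotic sodium phosphate buffer, pH 7.4.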

Canis familiaris [2] = test: Gastric antisecretory activity in Mongrel dog with heidenhain pouches assessed as inhibition of histamine-induced total acid output at 1 to 100 ug/kg, iv administered as single bolus dose at 1 hr post histamine challenge relative to PGE1; type: functional, Canis lupus familiaris
In short: (§1)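 Dogs fasted 18 h, placed in Pavlov stands and infused iv with 0.15 M NaCl. Pouch secretion was collected every 15 min. After basal secretion, histamine was infused at 1.0 mg/h (about 60 μg/kg/h, about 75% of maximal). At the steady-state plateau (about 1 h), a single iv bolus was given, logarithmically spaced, usually 1.0-100 μg/kg. Total acidity was titrated with 0.1 N NaOH to pH 7.0. ED50 is 50% inhibition of total acid output.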

Canis familiaris [3] = test: Gastric antisecretory activity in iv dosed Mongrel dog with heidenhain pouches assessed as inhibition of histamine-induced total acid output administered as single bolus dose at 1 hr post histamine challenge; type: functional; conditions: Canis lupus familiaris; in short: as §1
Rattus norvegicus = test: Hypotensive activity in iv dosed Charles River CD rat assessed as decrease in mean blood pressure administered as single bolus dose relative to PGE1; type: functional; design: Activity: scale not given: the % may be the effect or the level left
In short: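 Male rats, 200–300 g, anesthetized with urethane 1.5 g/kg ip. They received heparin 5 mg/kg iv, then atropine 5 mg/kg and pentolinium 10 mg/kg sc. Body temperature held at […] ± 0.5 °C. Carotid pressure recorded; femoral iv bolus doses of test and PGE1 given in a Latin square. Maximal fall in mean pressure read, with 4–8 replicates per dose, and potency from a four-point parallel line assay (Finney).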

Canis familiaris [4] = test: Gastric antisecretory activity in Mongrel dog with heidenhain pouches assessed as inhibition of histamine-induced total acid output at 30 ug/kg, iv administered as single bolus dose at 1 hr post histamine challenge; type: functional, organism-based; conditions: Canis lupus familiaris; in short: as §1
Canis familiaris [5] = test: Gastric antisecretory activity in Mongrel dog with heidenhain pouches assessed as inhibition of histamine-induced total acid output at 100 ug/kg, iv administered as single bolus dose at 1 hr post histamine challenge; type: functional, organism-based; conditions: Canis lupus familiaris; in short: as §1

SMILES	fold change (FC) [1]	fold change (FC) (Canis familiaris [2])	ED50 (Canis familiaris [3]) [µg/kg]	fold change (FC) (Rattus norvegicus)	Activity (Rattus norvegicus) [%]	inhibition (Canis familiaris [4])	inhibition (Canis familiaris [5])
CCCCCC[C@H](O)/C=C/C1[C@H](O)CC(=O)[C@@H]1CCCCCCC(=O)O (mixture of isomers)	0.54	1.13	5.8	0.68	–	–	–
CCCCCCC[C@H](O)/C=C/C1[C@H](O)CC(=O)[C@@H]1CCCCCCC(=O)O (mixture of isomers)	0.064	0.25	30	0.84	84	–	–
CCCCCCCC[C@H](O)/C=C/C1[C@H](O)CC(=O)[C@@H]1CCCCCCC(=O)O (mixture of isomers)	0.005	–	–	0.42	–	inactive	–
CCCCCCCCC[C@H](O)/C=C/C1[C@H](O)CC(=O)[C@@H]1CCCCCCC(=O)O (mixture of isomers)	0.006	–	–	<0.12	–	–	Active
CCCCC[C@H](O)/C=C/[C@H]1[C@H](O)CC(=O)[C@@H]1CCCCCCC(=O)O [ALPROSTADIL]	–	–	7.59	–	–	–	–
